Data as given in ChEMBL document CHEMBL1125091, “Antiulcer agents. 4-substituted 2-guanidinothiazoles: reversible, competitive, and selective inhibitors of gastric H+,K(+)-ATPase” (J Med Chem, 1990).

test system: Rattus norvegicus; test: Gastric antisecretory activity against gastric secretion in the pylorus-ligated rat at a dose of 30 mg/Kg; type: functional, Stomach; details: not given
Procedure, shortened: (§1)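 Conscious rats, pylorus ligated under ether anesthesia; drug or vehicle injected into the duodenum. Killed 2 h after surgery. Stomach contents centrifuged, then titrated to pH 7.0 for acid output (uEq/h per 100 g body weight). Inhibition calculated versus vehicle-treated rats. Means ± SE of 5-10 animals; Student's t test, p < 0.05.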

| SMILES | Activity [%] |
| --- | --- |
| CC(=O)Oc1ccc(-c2csc(N=C(N)N)n2)cc1OC(C)=O.Cl | 15 |
| Cc1[nH]c2ccccc2c1-c1nc(NC(=N)NCc2ccccc2)sc1C.Cl | 47 |
| Cl.N/C(=N\Cc1ccccc1)Nc1nc(-c2ccc(O)c(O)c2)cs1 | 2.5 |
| CC(=O)Oc1ccc(-c2csc(NC(=N)NCc3ccccc3)n2)cc1OC(C)=O.Cl | -1 |
| Cc1[nH]ccc1-c1csc(NC(=N)NCc2ccccc2)n1.O=C(O)/C=C\C(=O)O | 60 |

test system: Rattus norvegicus; test: Gastric antisecretory activity against gastric secretion in the pylorus-ligated rat at a dose of 60 mg/Kg; type: functional, Stomach; details: not given; procedure, shortened: as §1

| SMILES | Activity [%] |
| --- | --- |
| Cc1ccc2c(-c3csc(N=C(N)N)n3)c[nH]c2c1.Cl | 42 |
| Cc1sc(NC(=N)NCc2ccccc2)nc1-c1c[nH]c2ccc(Cl)cc12 | -59 |
| Cc1[nH]c2ccccc2c1-c1nc(NC(=N)NCc2ccccc2)sc1C.Cl | 69 |
| Cc1[nH]ccc1-c1nc(N=C(N)N)sc1C.Cl | 46 |
| Cl.N=C(NCc1ccccc1)Nc1nc(-c2c[nH]c3ccc(Br)cc23)cs1 | 52 |
| Cl.N=C(N)Nc1nc(-c2ccc(O)c(O)c2)cs1 | -149 |
| COc1ccc2[nH]cc(-c3csc(NC(=N)NCc4ccccc4)n3)c2c1.Cl | 48 |
| Cl.N=C(N)Nc1nc(-c2c[nH]c3ccc(Cl)cc23)cs1 | 22 |

biological target: Potassium-transporting ATPase (Canis familiaris); test: Inhibitory activity against dog gastric proton-pump enzyme H+/K+ ATPase; details: not given

| IC50 [µM] | SMILES |
| --- | --- |
| 15 | N=C(N)Nc1nc(-c2ccc(O)cc2)cs1 |
| 19 | COc1ccc2[nH]cc(-c3csc(N=C(N)N)n3)c2c1 |
| 9 | Cc1[nH]c2ccccc2c1-c1csc(N=C(N)N)n1 |
| 32 | Cc1cccc(-c2csc(N=C(N)N)n2)c1 |
| 23.8 | CC(=O)Nc1ccc2[nH]cc(-c3csc(NC(=N)NCc4ccccc4)n3)c2c1 |
| 10 | Cc1ccccc1-c1csc(NC(=N)NCc2ccccc2)n1 |
| 2.9 | Cc1ccc(C/N=C(\N)Nc2nc(-c3c[nH]c(C)c3)c(C)s2)cc1 |
| 9 | N=C(NCc1ccccc1)Nc1nc(-c2ccc[nH]2)cs1 |
| 0.7 | Cc1sc(N=C(N)NCc2ccccc2)nc1-c1c[nH]c2ccc(Cl)cc12 |
| 2 | Cc1c(-c2csc(N=C(N)N)n2)ccn1S(=O)(=O)c1ccccc1 |
| 14 | CN(C)c1ccc(-c2csc(N=C(N)N)n2)cc1 |
| 1.8 | Cc1ccc2[nH]cc(-c3csc(N=C(N)N)n3)c2c1 |
| 7 | Cc1[nH]ccc1-c1csc(N=C(N)N)n1 |
| 0.6 | Cc1[nH]c2ccc(Cl)cc2c1-c1nc(N=C(N)N)sc1C |
| 9.1 | Cc1cc(-c2nc(NC(=N)NCCc3ccccc3)sc2C)c[nH]1 |
| 17 | N=C(N)Nc1nc(-c2c[nH]c(C(=O)N3CCCCC3)c2)cs1 |
| 11 | N/C(=N\Cc1ccccc1)Nc1nc(-c2ccccc2O)cs1 |
| 5.2 | N/C(=N\Cc1ccccc1)Nc1nc(-c2ccc(N)cc2)cs1 |
| 7 | Cc1ccc(-c2csc(N=C(N)NCc3ccccc3)n2)[nH]1 |

| IC50 [µM] | SMILES |
| --- | --- |
| 14 | N=C(N)Nc1nc(-c2cc3ccccc3[nH]2)cs1 |
| 30 | N=C(N)Nc1nc(-c2ccc[nH]2)cs1 |
| 40 | NC(N)=Nc1nc(-c2ccccc2)cs1 |
| 10 | COc1cccc(-c2csc(NC(=N)NCc3ccccc3)n2)c1 |
| 6 | NC(N)=Nc1cc(Cl)nc(-c2ccccc2)n1 |
| 2.7 | N=C(NCc1ccccc1)Nc1nc(-c2c[nH]c3ccc(F)cc23)cs1 |
| 9 | N=C(N)Nc1nc(-c2c[nH]c3ccccc23)cs1 |
| 1.2 | N=C(N)Nc1nc(-c2c[nH]c3ccc(OCc4ccccc4)cc23)cs1 |
| 11 | Cc1cc(-c2csc(NC(=N)NCc3ccccc3)n2)c[nH]1 |
| 1 | Cc1cccc2c(-c3csc(NC(=N)NCc4ccccc4)n3)c[nH]c12 |
| 37 | CN(C)Cc1cccc(-c2csc(N=C(N)N)n2)c1 |
| 1.3 | Cc1[nH]ccc1-c1nc(N=C(N)N)sc1C.Cl |
| 0.3 | Cl.N/C(=N\Cc1ccccc1)Nc1nc(-c2ccc(O)c(O)c2)cs1 |
| 0.7 | Cl.N=C(NCc1ccccc1)Nc1nc(-c2c[nH]c3ccc(Br)cc23)cs1 |
| 1.5 | Cl.N=C(N)Nc1nc(-c2ccc(O)c(O)c2)cs1 |
| 6 | Cc1[nH]ccc1-c1csc(NC(=N)NCc2ccccc2)n1.O=C(O)/C=C\C(=O)O |
| 4.3 | COc1ccc2[nH]cc(-c3csc(NC(=N)NCc4ccccc4)n3)c2c1.Cl |
| 1.8 | Cl.N=C(N)Nc1nc(-c2c[nH]c3ccc(Cl)cc23)cs1 |

test system: Potassium-transporting ATPase (Canis familiaris); test: Percent inhibition of gastric proton-pump enzyme H+/K+ ATPase was determined at 50 uM; details: Canis lupus familiaris, Stomach

| inhibition [%] | SMILES |
| --- | --- |
| 75 | N=C(N)Nc1nc(-c2ccc(O)cc2)cs1 |
| 70 | COc1ccc2[nH]cc(-c3csc(N=C(N)N)n3)c2c1 |
| 85 | Cc1[nH]c2ccccc2c1-c1csc(N=C(N)N)n1 |
| 60 | Cc1cccc(-c2csc(N=C(N)N)n2)c1 |
| 66 | CC(=O)Nc1ccc2[nH]cc(-c3csc(NC(=N)NCc4ccccc4)n3)c2c1 |
| 111 | Cc1ccccc1-c1csc(NC(=N)NCc2ccccc2)n1 |
| 95 | Cc1ccc(C/N=C(\N)Nc2nc(-c3c[nH]c(C)c3)c(C)s2)cc1 |
| 81 | N=C(NCc1ccccc1)Nc1nc(-c2ccc[nH]2)cs1 |
| 101 | Cc1c(-c2csc(N=C(N)N)n2)ccn1S(=O)(=O)c1ccccc1 |
| 75 | CN(C)c1ccc(-c2csc(N=C(N)N)n2)cc1 |
| 76 | Cc1ccc2[nH]cc(-c3csc(N=C(N)N)n3)c2c1 |
| 96 | Cc1[nH]ccc1-c1csc(N=C(N)N)n1 |
| 103 | Cc1[nH]c2ccc(Cl)cc2c1-c1nc(N=C(N)N)sc1C |
| 87 | Cc1cc(-c2nc(NC(=N)NCCc3ccccc3)sc2C)c[nH]1 |
| 69 | N=C(N)Nc1nc(-c2c[nH]c(C(=O)N3CCCCC3)c2)cs1 |
| 85 | N/C(=N\Cc1ccccc1)Nc1nc(-c2ccccc2O)cs1 |
| 77 | N/C(=N\Cc1ccccc1)Nc1nc(-c2ccc(N)cc2)cs1 |
| 72 | N=C(N)Nc1nc(-c2cc3ccccc3[nH]2)cs1 |

| inhibition [%] | SMILES |
| --- | --- |
| 68 | N=C(N)Nc1nc(-c2ccc[nH]2)cs1 |
| 85 | COc1cccc(-c2csc(NC(=N)NCc3ccccc3)n2)c1 |
| 96 | N=C(NCc1ccccc1)Nc1nc(-c2c[nH]c3ccc(F)cc23)cs1 |
| 64 | Cc1ccc2c(-c3csc(N=C(N)N)n3)c[nH]c2c1.Cl |
| 91 | N=C(N)Nc1nc(-c2c[nH]c3ccccc23)cs1 |
| 101 | Cc1sc(NC(=N)NCc2ccccc2)nc1-c1c[nH]c2ccc(Cl)cc12 |
| 78 | N=C(N)Nc1nc(-c2c[nH]c3ccc(OCc4ccccc4)cc23)cs1 |
| 97 | Cc1cc(-c2csc(NC(=N)NCc3ccccc3)n2)c[nH]1 |
| 92 | Cc1cccc2c(-c3csc(NC(=N)NCc4ccccc4)n3)c[nH]c12 |
| 56 | CN(C)Cc1cccc(-c2csc(N=C(N)N)n2)c1 |
| 102 | Cc1[nH]ccc1-c1nc(N=C(N)N)sc1C.Cl |
| 111 | Cl.N/C(=N\Cc1ccccc1)Nc1nc(-c2ccc(O)c(O)c2)cs1 |
| 105 | Cl.N=C(NCc1ccccc1)Nc1nc(-c2c[nH]c3ccc(Br)cc23)cs1 |
| 100 | Cl.N=C(N)Nc1nc(-c2ccc(O)c(O)c2)cs1 |
| 93 | Cc1[nH]ccc1-c1csc(NC(=N)NCc2ccccc2)n1.O=C(O)/C=C\C(=O)O |
| 95 | COc1ccc2[nH]cc(-c3csc(NC(=N)NCc4ccccc4)n3)c2c1.Cl |
| 89 | Cl.N=C(N)Nc1nc(-c2c[nH]c3ccc(Cl)cc23)cs1 |

biological target: Potassium-transporting ATPase (Canis familiaris); test: Inhibitory activity of gastric proton-pump enzyme H+/K+ ATPase was determined at 50 uM; details: not given

| IC50 [µM] | SMILES |
| --- | --- |
| 27 | CC(=O)Oc1ccc(-c2csc(N=C(N)N)n2)cc1OC(C)=O.Cl |
| 5.3 | Cc1[nH]c2ccccc2c1-c1nc(NC(=N)NCc2ccccc2)sc1C.Cl |
| > 50 | CC(=O)Oc1ccc(-c2csc(NC(=N)NCc3ccccc3)n2)cc1OC(C)=O.Cl |

biological target: Potassium-transporting ATPase (Canis familiaris); test: The compound was tested in vitro for inhibition of gastric proton-pump enzyme H+/K+ ATPase; details: not given

| IC50 [µM] | SMILES |
| --- | --- |
| 1 | Cc1[nH]ccc1-c1nc(N=C(N)N)sc1C.Cl |
| 1.8 | Cl.N=C(N)Nc1nc(-c2c[nH]c3ccc(Cl)cc23)cs1 |
